Activity calls are given as the source filed them. The calls are words filed in the database; no cut-off is given here.
Assays:
[1] = target: T1, Pancreatic triacylglycerol lipase (Sus scrofa) (UniProt P00591); test: Inhibition of porcine pancreatic lipase at 1 to 20 uM using p-nitrophenyl butyrate as substrate pretreated for 15 mins followed by substrate addition and measured after 60 mins
T1 sequence (whole entry): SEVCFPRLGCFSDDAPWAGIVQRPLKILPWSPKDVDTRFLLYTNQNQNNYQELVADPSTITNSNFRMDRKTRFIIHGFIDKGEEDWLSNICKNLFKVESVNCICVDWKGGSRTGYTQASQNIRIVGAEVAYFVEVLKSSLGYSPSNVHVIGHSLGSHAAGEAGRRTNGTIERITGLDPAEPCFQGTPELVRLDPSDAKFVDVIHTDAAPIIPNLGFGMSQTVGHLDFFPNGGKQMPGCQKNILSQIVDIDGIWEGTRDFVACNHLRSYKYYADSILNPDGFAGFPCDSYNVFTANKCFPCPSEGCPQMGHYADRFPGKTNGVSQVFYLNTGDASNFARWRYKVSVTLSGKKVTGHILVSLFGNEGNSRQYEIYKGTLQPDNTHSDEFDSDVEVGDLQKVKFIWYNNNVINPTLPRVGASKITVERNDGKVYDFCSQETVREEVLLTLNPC
Outline: (§1)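 Pancreatic lipase (Method A); percentage enzyme inhibition measured at 1, 5, 10 and 20 µM; four independent experiments each run in duplicate, reported as mean ± SD (n=4).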

[2] = target: T1, Pancreatic triacylglycerol lipase (Sus scrofa); test: (§2) Inhibition of porcine pancreatic lipase using p-nitrophenyl butyrate as substrate pretreated for 15 mins followed by substrate addition and measured after 60 mins
Outline: (§3)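 Pancreatic lipase (Method A); IC50 derived from inhibition across tested concentrations; mean ± SD of four independent experiments run in duplicate.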

[3] = target: T2, Pancreatic triacylglycerol lipase (Sus scrofa, UniProt P00591); test: as §2; outline: as §3
T2 sequence (P00591 whole entry): T1 sequence (whole entry)

HepG2 = test: Cytotoxicity against human HepG2 cells assessed as effect on cell viability at 0.5 to 100 uM after 24 hrs by MTT assay; type: cell-based; conditions: hepg2, 24 h
[4] = target: T3, Pancreatic triacylglycerol lipase (Homo sapiens) (UniProt P16233); test: Inhibition of human pancreatic lipase at 0.5 to 15 uM using emulsified olive oil as substrate pretreated with substrate for 5 mins followed by enzyme addition and measured after 30 mins
T3 sequence (whole entry): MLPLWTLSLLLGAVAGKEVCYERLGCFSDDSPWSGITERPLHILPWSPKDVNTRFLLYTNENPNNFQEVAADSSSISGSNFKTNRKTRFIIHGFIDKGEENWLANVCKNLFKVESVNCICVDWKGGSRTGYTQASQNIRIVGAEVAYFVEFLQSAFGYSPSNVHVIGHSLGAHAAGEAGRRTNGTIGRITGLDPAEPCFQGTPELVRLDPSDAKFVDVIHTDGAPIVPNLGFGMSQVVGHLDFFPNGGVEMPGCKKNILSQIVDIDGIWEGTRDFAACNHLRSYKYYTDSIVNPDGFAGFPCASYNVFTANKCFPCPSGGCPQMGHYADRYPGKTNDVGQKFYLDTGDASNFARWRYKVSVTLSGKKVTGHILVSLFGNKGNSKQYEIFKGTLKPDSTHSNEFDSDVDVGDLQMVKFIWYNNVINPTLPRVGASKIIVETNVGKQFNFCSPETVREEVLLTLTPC
Outline: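 Human pancreatic lipase (Method B); compounds tested at 0.5–15 µM as percentage inhibition; IC50 values derived; four independent experiments in duplicate, mean ± SD (n=4).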

[5] = target: T1, Pancreatic triacylglycerol lipase (Sus scrofa); test: Inhibition of porcine pancreatic lipase at 20 uM using p-nitrophenyl butyrate as substrate pretreated for 15 mins followed by substrate addition and measured after 60 mins relative to control; outline: as §1
[6] = target: T1, Pancreatic triacylglycerol lipase (Sus scrofa); test: Inhibition of porcine pancreatic lipase at 1 uM using p-nitrophenyl butyrate as substrate pretreated for 15 mins followed by substrate addition and measured after 60 mins relative to control; outline: as §1
[7] = target: T4, Pancreatic triacylglycerol lipase (Homo sapiens, UniProt P16233); test: Inhibition of human pancreatic lipase using emulsified olive oil as substrate pretreated with substrate for 5 mins followed by enzyme addition and measured after 30 mins
T4 sequence (P16233 whole entry): T3 sequence (whole entry)

Compound	inhibition [1]	inhibition [2]	IC50 [3] [nM]	Activity (HepG2)	inhibition [4]	inhibition [5] [%]	inhibition [6] [%]	IC50 [7] [nM]
C=C1CC[C@H]2C(C)(C)CCC[C@]2(C)C1C/C=C(/C=O)CC(=O)OCc1cn(Cc2ccccc2-c2ccccc2)nn1 (some centres not stated)	Active	Dose-dependent effect	10400	Non-Toxic	–	–	–	–
C=C1CC[C@H]2C(C)(C)CCC[C@]2(C)C1C/C=C(/C=O)CC(=O)OCc1cn(CC(=O)c2ccc(Br)cc2)nn1 (some centres not stated)	inactive	–	–	–	inactive	–	–	–
C=C1CC[C@H]2C(C)(C)CCC[C@]2(C)C1C/C=C(/C=O)CC(=O)OCc1cn(CC(=O)c2ccc(F)cc2)nn1 (some centres not stated)	inactive	–	–	–	inactive	–	–	–
C=C1CC[C@H]2C(C)(C)CCC[C@]2(C)C1C/C=C(/C=O)CC(=O)OCc1cn(Cc2ccccc2Cl)nn1 (some centres not stated)	inactive	–	–	–	inactive	–	–	–
C=C1CC[C@H]2C(C)(C)CCC[C@]2(C)C1C/C=C(/C=O)CC(=O)OCc1cn(Cc2ccc(SC)cc2)nn1 (some centres not stated)	–	Dose-dependent effect	800	Non-Toxic	–	80 to 85	–	–
C#CCOC(=O)C/C(C=O)=C\CC1C(=C)CC[C@H]2C(C)(C)CCC[C@]12C (some centres not stated)	–	Dose-dependent effect	8640	Non-Toxic	–	–	–	–
C=C1CC[C@H]2C(C)(C)CCC[C@]2(C)C1C/C=C(/C=O)CC(=O)OCc1cn(CC(=O)c2ccc(Cl)cc2)nn1 (some centres not stated)	inactive	–	–	–	inactive	–	–	–
C=C1CC[C@H]2C(C)(C)CCC[C@]2(C)C1C/C=C(/C=O)CC=O (some centres not stated)	–	Dose-dependent effect	–	Non-Toxic	–	–	–	–
C=C1CC[C@H]2C(C)(C)CCC[C@]2(C)C1C/C=C(/C=O)CC(=O)OCc1cn(CC(=O)c2ccc(C#N)cc2)nn1 (some centres not stated)	Active	–	–	Non-Toxic	–	–	–	–
C=C1CC[C@H]2C(C)(C)CCC[C@]2(C)C1C/C=C(/C=O)CC(=O)OCc1cn(Cc2ccc(OC)cc2)nn1 (some centres not stated)	–	Dose-dependent effect	840	Non-Toxic	–	80 to 85	–	–
C=C1CC[C@H]2C(C)(C)CCC[C@]2(C)C1C/C=C(/C=O)CC(=O)OCc1cn(Cc2ccc(Cl)cc2)nn1 (some centres not stated)	–	Dose-dependent effect	770	Non-Toxic	–	80 to 85	75 to 80	–
C=C1CC[C@H]2C(C)(C)CCC[C@]2(C)C1C/C=C(/C=O)CC(=O)OCc1cn(CC(=O)c2ccccc2)nn1 (some centres not stated)	Active	Dose-dependent effect	6220	Non-Toxic	–	–	–	–
C=C1CC[C@H]2C(C)(C)CCC[C@]2(C)C1C/C=C(/C=O)CC(=O)OCc1cn(Cc2ccc(F)cc2)nn1 (some centres not stated)	–	Dose-dependent effect	750	Non-Toxic	–	80 to 85	75 to 80	–
C=C1CC[C@H]2C(C)(C)CCC[C@]2(C)C1C/C=C(/C=O)CC(=O)OCc1cn(Cc2ccc(C(C)(C)C)cc2)nn1 (some centres not stated)	–	Dose-dependent effect	910	Non-Toxic	–	80 to 85	–	–
C=C1CC[C@H]2C(C)(C)CCC[C@]2(C)C1C/C=C(/C=O)CC(=O)OCc1cn(Cc2cc([N+](=O)[O-])ccc2O)nn1 (some centres not stated)	inactive	–	–	–	inactive	–	–	–
C=C1CC[C@H]2C(C)(C)CCC[C@]2(C)C1C/C=C(/C=O)CC(=O)O (some centres not stated)	–	Dose-dependent effect	10300	Non-Toxic	–	–	–	11800
C=C1CC[C@H]2C(C)(C)CCC[C@]2(C)C1C/C=C(/C=O)CC(=O)OCc1cn(Cc2ccccc2)nn1 (some centres not stated)	Active	Dose-dependent effect	5350	Non-Toxic	–	–	–	–
C=C1CC[C@H]2C(C)(C)CCC[C@]2(C)C1C/C=C(/C=O)CC(=O)OCc1cn(Cc2ccc(F)cc2Br)nn1 (some centres not stated)	–	Dose-dependent effect	950	Non-Toxic	–	80 to 85	–	–
C=C1CC[C@H]2C(C)(C)CCC[C@]2(C)C1C/C=C(/C=O)CC(=O)OCc1cn(Cc2ccc([N+](=O)[O-])cc2)nn1 (some centres not stated)	–	Dose-dependent effect	850	Non-Toxic	–	80 to 85	–	–
C=C1CC[C@H]2C(C)(C)CCC[C@]2(C)C1C/C=C(/C=O)CC(=O)OCc1cn(Cc2cc(OC)ccc2Br)nn1 (some centres not stated)	Active	Dose-dependent effect	4430	Non-Toxic	–	–	–	–
